According to ChEMBL document CHEMBL4118192, “BET bromodomain ligands: Probing the WPF shelf to improve BRD4 bromodomain affinity and metabolic stability” (Bioorg Med Chem, 2018):

What was measured:
Assay type in all cases: functional
NCI-H460 = test: Growth inhibition of human NCI-H460 cells after 48 hrs by sulforhodamine B assay; details: NCI-H460, 48 h
Summary of the method: (§1)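 NCI-60 panel follow-up: five concentrations from 10 nM to 100 μM, 48 h exposure. Growth read by sulforhodamine B protein staining. GI50 derived from the concentration-response, with the concentration for total growth inhibition (TGI) also recorded when below 100 μM.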

RPMI-8226 = test: Growth inhibition of human RPMI8226 cells after 48 hrs by sulforhodamine B assay; details: RPMI-8226, 48 h; summary of the method: as §1
NCI-H226 [1] = test: Growth inhibition of human NCI-H226 cells at 10 uM after 48 hrs by sulforhodamine B assay relative to control; details: NCI-H226, 48 h, read-out: GI
Summary of the method: (§2)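 NCI-60 human cancer cell line screen, single-dose pass: cells exposed to 10 μM for 48 h. Cellular protein content read out by sulforhodamine B staining, and growth inhibition expressed relative to untreated control.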

HOP-62 = test: Growth inhibition of human HOP62 cells after 48 hrs by sulforhodamine B assay; details: HOP-62, 48 h
Summary of the method: (§3)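 NCI-60 panel screen. Cells were exposed for 48 h at five concentrations between 10 nM and 100 μM. Cellular protein was read by sulforhodamine B staining, and GI50 and total growth inhibition (TGI) concentrations were derived.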

MCF7 = test: Growth inhibition of human MCF7 cells at 10 uM after 48 hrs by sulforhodamine B assay relative to control; details: MCF7, 48 h, read-out: GI
Summary of the method: (§4)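 NCI-60 single-dose screen at 10 μM for 48 h. Percent growth inhibition was measured by sulforhodamine B staining of cellular protein.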

SF-268 [2] = test: Growth inhibition of human SF268 cells at 10 uM after 48 hrs by sulforhodamine B assay relative to control; details: SF-268, 48 h, read-out: GI; summary of the method: as §2
UO-31 = test: Growth inhibition of human UO31 cells after 48 hrs by sulforhodamine B assay; details: UO-31, 48 h
Summary of the method: (§5)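 NCI-60 panel cells treated at five concentrations from 10 nM to 100 μM for 48 h. Read-out by sulforhodamine B protein stain. GI50 and total growth inhibition (TGI, if below 100 μM) taken from the concentration-response data.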

SR = test: Growth inhibition of human SR cells at 10 uM after 48 hrs by sulforhodamine B assay relative to control; details: read-out: GI
Summary of the method: (§6)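 NCI-60 human cancer cell line screen, single dose of 10 μM for 48 h. Cellular protein content read by sulforhodamine B staining; growth inhibition expressed relative to untreated control.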

SK-MEL-28 [3] = test: Growth inhibition of human SK-MEL-28 cells after 48 hrs by sulforhodamine B assay; details: SK-MEL-28, 48 h; summary of the method: as §1
NCI-H522 = test: Growth inhibition of human NCI-H522 cells after 48 hrs by sulforhodamine B assay; details: NCI-H522, 48 h; summary of the method: as §1
SK-MEL-28 [4] = test: Growth inhibition of human SK-MEL-28 cells at 10 uM after 48 hrs by sulforhodamine B assay relative to control; details: SK-MEL-28, 48 h, read-out: GI; summary of the method: as §2
SF-268 [5] = test: Growth inhibition of human SF268 cells after 48 hrs by sulforhodamine B assay; details: SF-268, 48 h; summary of the method: as §1
NCI-H226 [6] = test: Growth inhibition of human NCI-H226 cells after 48 hrs by sulforhodamine B assay; details: NCI-H226, 48 h; summary of the method: as §1
SW-620 = test: Growth inhibition of human SW620 cells after 48 hrs by sulforhodamine B assay; details: SW-620, 48 h; summary of the method: as §5
A549 = test: Growth inhibition of human A549/ATCC cells after 48 hrs by sulforhodamine B assay; details: A549, 48 h; summary of the method: as §3
TK-10 = test: Growth inhibition of human TK10 cells after 48 hrs by sulforhodamine B assay; details: TK-10, 48 h; summary of the method: as §5
HCT-15 [7] = test: Growth inhibition of human HCT15 cells after 48 hrs by sulforhodamine B assay; details: HCT-15, 48 h; summary of the method: as §3
U-251 = test: Growth inhibition of human U251 cells after 48 hrs by sulforhodamine B assay; details: U-251, 48 h; summary of the method: as §5
SK-OV-3 = test: Growth inhibition of human SKOV3 cells after 48 hrs by sulforhodamine B assay; details: SK-OV-3, 48 h; summary of the method: as §1
COLO 205 = test: Growth inhibition of human COLO205 cells after 48 hrs by sulforhodamine B assay; details: COLO 205, 48 h; summary of the method: as §3
MDA-MB-468 = test: Growth inhibition of human MDA-MB-468 cells at 10 uM after 48 hrs by sulforhodamine B assay relative to control; details: MDA-MB-468, 48 h, read-out: GI; summary of the method: as §2
HCC 2998 = test: Growth inhibition of human HCC2998 cells at 10 uM after 48 hrs by sulforhodamine B assay relative to control; details: HCC 2998, 48 h, read-out: GI; summary of the method: as §4
HT-29 = test: Growth inhibition of human HT-29 cells at 10 uM after 48 hrs by sulforhodamine B assay relative to control; details: HT-29, 48 h, read-out: GI; summary of the method: as §4
SNB-19 = test: Growth inhibition of human SNB19 cells at 10 uM after 48 hrs by sulforhodamine B assay relative to control; details: SNB-19, 48 h, read-out: GI; summary of the method: as §2
UACC-62 = test: Growth inhibition of human UACC62 cells at 10 uM after 48 hrs by sulforhodamine B assay relative to control; details: UACC-62, 48 h, read-out: GI; summary of the method: as §6
MOLT-4 = test: Growth inhibition of human MOLT4 cells after 48 hrs by sulforhodamine B assay; details: MOLT-4, 48 h; summary of the method: as §1
HCT-15 [8] = test: Growth inhibition of human HCT15 cells at 10 uM after 48 hrs by sulforhodamine B assay relative to control; details: HCT-15, 48 h, read-out: GI; summary of the method: as §4
OVCAR-4 [9] = test: Growth inhibition of human OVCAR4 cells after 48 hrs by sulforhodamine B assay; details: OVCAR-4, 48 h; summary of the method: as §1
NCI-H322M = test: Growth inhibition of human NCI-H322M cells at 10 uM after 48 hrs by sulforhodamine B assay relative to control; details: read-out: GI; summary of the method: as §2
M14 = test: Growth inhibition of human M14 cells at 10 uM after 48 hrs by sulforhodamine B assay relative to control; details: M14, 48 h, read-out: GI; summary of the method: as §4
OVCAR-3 = test: Growth inhibition of human OVCAR3 cells after 48 hrs by sulforhodamine B assay; details: OVCAR-3, 48 h; summary of the method: as §1
SK-MEL-5 = test: Growth inhibition of human SK-MEL-5 cells at 10 uM after 48 hrs by sulforhodamine B assay relative to control; details: SK-MEL-5, 48 h, read-out: GI; summary of the method: as §2
OVCAR-4 [10] = test: Growth inhibition of human OVCAR4 cells at 10 uM after 48 hrs by sulforhodamine B assay relative to control; details: OVCAR-4, 48 h, read-out: GI; summary of the method: as §2
HL-60(TB) = test: Growth inhibition of human HL-60(TB) cells at 10 uM after 48 hrs by sulforhodamine B assay relative to control; details: HL-60, 48 h, read-out: GI
Summary of the method: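 NCI-60 human cancer cell line screen, single dose of 10 μM for 48 h. Growth inhibition measured by sulforhodamine B assay of cellular protein content.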

Row | Compound | GI50 (NCI-H460) | GI50 (RPMI-8226) | inhibition of growth at 10 µM (NCI-H226 [1]) | GI50 (HOP-62) | inhibition of growth at 10 µM (MCF7) | inhibition of growth at 10 µM (SF-268 [2]) | GI50 (UO-31) | inhibition of growth at 10 µM (SR) | GI50 (SK-MEL-28 [3]) | GI50 (NCI-H522) | inhibition of growth at 10 µM (SK-MEL-28 [4]) | GI50 (SF-268 [5]) | GI50 (NCI-H226 [6]) | GI50 (SW-620) | GI50 (A549) | GI50 (TK-10) | GI50 (HCT-15 [7]) | GI50 (U-251) | GI50 (SK-OV-3) | GI50 (COLO 205) | other results
1 | Cc1noc(C)c1-c1cc(O)cc(C(O)c2ccccc2)c1 (configuration not stated) | 25.1 µM | 1.94 µM | 34.5% | 4.89 µM | 79.1% | 28.5% | 4.58 µM | 72.9% | 9.15 µM | 27 µM | 38.8% | 39.3 µM | 21.3 µM | 24.5 µM | 22.4 µM | 1.08 µM | 3.52 µM | 15 µM | 7.01 µM | 5.25 µM | TGI (RPMI-8226): 9.7 µM; inhibition of growth at 10 µM (MDA-MB-468): 75.1%; inhibition of growth at 10 µM (HCC 2998): 37.8%; inhibition of growth at 10 µM (HT-29): 65.4%; inhibition of growth at 10 µM (SNB-19): 47.3%; inhibition of growth at 10 µM (UACC-62): 68.5%; GI50 (MOLT-4): 17.9 µM; TGI (MOLT-4): 80.7 µM; inhibition of growth at 10 µM (HCT-15 [8]): 63.3%; GI50 (OVCAR-4 [9]): 6.35 µM; inhibition of growth at 10 µM (NCI-H322M): 52.4%; inhibition of growth at 10 µM (M14): 44%; GI50 (OVCAR-3): 6.64 µM; inhibition of growth at 10 µM (SK-MEL-5): 45.8%; inhibition of growth at 10 µM (OVCAR-4 [10]): 67.5%; inhibition of growth at 10 µM (HL-60(TB)): 90%
2 | COc1ccccc1S(=O)(=O)Nc1ccc2c(c1)CN(C)C(=O)N2 | 9.3 µM | 2.2 µM | 37% | 2.5 µM | 78.5% | 27.1% | 1.1 µM | 64% | 6.2 µM | 8.7 µM | 51.1% | 28.8 µM | 14.1 µM | 12 µM | 19.5 µM | 1.6 µM | 3.2 µM | 15.1 µM | 4.9 µM | 3 µM | TGI (TK-10): 58.9 µM; inhibition of growth at 10 µM (MDA-MB-468): 78.9%; inhibition of growth at 10 µM (HCC 2998): 35.6%; inhibition of growth at 10 µM (HT-29): 77.2%; inhibition of growth at 10 µM (SNB-19): 45.9%; inhibition of growth at 10 µM (UACC-62): 70.7%; GI50 (MOLT-4): 10.5 µM; inhibition of growth at 10 µM (HCT-15 [8]): 59.2%; GI50 (OVCAR-4 [9]): 6.3 µM; inhibition of growth at 10 µM (NCI-H322M): 57.1%; inhibition of growth at 10 µM (M14): 52.2%; GI50 (OVCAR-3): 4 µM; TGI (OVCAR-3): 87.1 µM; inhibition of growth at 10 µM (SK-MEL-5): 59.5%; inhibition of growth at 10 µM (OVCAR-4 [10]): 56.9%; inhibition of growth at 10 µM (HL-60(TB)): 78.1%
